Laboratory results: ChEMBL document CHEMBL1138525 (J Med Chem, 2009)

How the values were obtained:
[1] = system: P2Y purinoceptor 2 (Homo sapiens), P41231 [UNDEFINED MUTATION]; assay: Ratio of EC50 for N-terminal HA epitope-tagged human P2Y2 receptor C278S mutant to EC50 for wild type 3 human P2Y2 receptor
P2Y purinoceptor 2 [2] = molecular target: P2Y purinoceptor 2 (Homo sapiens, UniProt P41231, C278S); assay: Agonist activity at N-terminal HA epitope-tagged human P2Y2 receptor C278S mutant expressed in human 1321N1 cells assessed as increase in intracellular calcium level; format: functional, cell-based
Chain of P2Y purinoceptor 2 (Homo sapiens, UniProt P41231, C278S) (P41231 whole entry C278S): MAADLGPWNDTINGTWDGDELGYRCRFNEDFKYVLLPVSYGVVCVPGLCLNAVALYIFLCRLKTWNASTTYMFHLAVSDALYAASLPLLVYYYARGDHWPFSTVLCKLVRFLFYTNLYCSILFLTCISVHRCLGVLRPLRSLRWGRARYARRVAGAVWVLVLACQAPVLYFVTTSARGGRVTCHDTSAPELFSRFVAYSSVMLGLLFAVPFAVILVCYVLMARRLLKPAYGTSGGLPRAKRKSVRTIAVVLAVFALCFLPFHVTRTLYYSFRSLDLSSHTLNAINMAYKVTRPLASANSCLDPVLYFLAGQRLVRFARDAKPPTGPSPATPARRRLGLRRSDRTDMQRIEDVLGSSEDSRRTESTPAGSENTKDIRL
In short: (§1)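 1321N1 astrocytoma cells stably expressing mutant receptor (retroviral transfection, G418 selection), loaded with Oregon Green BAPTA-1/AM in Krebs-HEPES pH 7.4 for 1 h at room temperature. Plated at 150000 cells/well and held 20 min at 28 °C in the dark. Efficacy relative to 100 µM carbachol.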

[3] = system: P2Y purinoceptor 2 (Homo sapiens), P41231 [UNDEFINED MUTATION]; assay: Ratio of EC50 for N-terminal HA epitope-tagged human P2Y2 receptor Y118A mutant to EC50 for wild type 3 human P2Y2 receptor
[4] = system: P2Y purinoceptor 2 (Homo sapiens), P41231 [S296A]; assay: Agonist activity at N-terminal HA epitope-tagged human P2Y2 receptor S296A mutant expressed in human 1321N1 cells assessed as increase in intracellular calcium level relative to carbachol; format: functional, cell-based
Chain of P2Y purinoceptor 2 (Homo sapiens), P41231 [S296A] (P41231 whole entry S296A): as the sequence (P41231 whole entry C278S) above, with S278C, S296A counted along it
In short: (§2)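 Retrovirally transduced stable 1321N1 astrocytoma lines (wild-type lines of differing expression, or mutants) in suspension, loaded with Oregon Green BAPTA-1/AM for 1 h at room temperature. Cells were plated at 150000 per well in Krebs-HEPES pH 7.4 and held 20 min at 28 °C in the dark. Agonist was then injected, with fluorescence read at ex 485/em 520 nm for 60 × 0.4 s.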

P2Y purinoceptor 2 [5] = molecular target: P2Y purinoceptor 2 (Homo sapiens, UniProt P41231, S296A); assay: Agonist activity at N-terminal HA epitope-tagged human P2Y2 receptor S296A mutant expressed in human 1321N1 cells assessed as increase in intracellular calcium level; format: functional, cell-based
Chain of P2Y purinoceptor 2 (Homo sapiens, UniProt P41231, S296A) (P41231 whole entry S296A): as the sequence (P41231 whole entry C278S) above, with S278C, S296A counted along it
In short: (§3)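 Retrovirally transduced stable 1321N1 astrocytoma lines (wild-type lines of differing expression, or mutants) in suspension, loaded with Oregon Green BAPTA-1/AM for 1 h at room temperature. Cells were plated at 150000 per well in Krebs-HEPES pH 7.4 and held 20 min at 28 °C in the dark.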

P2Y purinoceptor 2 [6] = molecular target: T1, P2Y purinoceptor 2 (Homo sapiens, UniProt P41231); assay: Agonist activity at N-terminal HA epitope-tagged wild type 3 human P2Y2 receptor expressed in human 1321N1 cells assessed as increase in intracellular calcium level relative to carbachol; format: functional, cell-based; in short: as §2
T1 sequence (P41231 whole entry): as the sequence (P41231 whole entry C278S) above, with S278C counted along it

P2Y purinoceptor 2 [7] = molecular target: T1, P2Y purinoceptor 2; assay: Agonist activity at N-terminal HA epitope-tagged wild type human P2Y2 receptor expressed in human 1321N1 cells assessed as increase in intracellular calcium level; format: functional, cell-based; in short: as §2
P2Y purinoceptor 2 [8] = molecular target: T1, P2Y purinoceptor 2; assay: Agonist activity at N-terminal HA epitope-tagged wild type 3 human P2Y2 receptor expressed in human 1321N1 cells assessed as increase in intracellular calcium level; format: functional, cell-based; in short: as §3
P2Y purinoceptor 2 [9] = molecular target: T1, P2Y purinoceptor 2; assay: Agonist activity at N-terminal HA epitope-tagged wild type 4 human P2Y2 receptor expressed in human 1321N1 cells assessed as increase in intracellular calcium level; format: functional, cell-based; in short: as §3
P2Y purinoceptor 2 [10] = molecular target: P2Y purinoceptor 2 (Homo sapiens, UniProt P41231, Y114A); assay: Agonist activity at N-terminal HA epitope-tagged human P2Y2 receptor Y114A mutant expressed in human 1321N1 cells assessed as increase in intracellular calcium level; format: functional, cell-based; in short: as §1
Chain of P2Y purinoceptor 2 (Homo sapiens, UniProt P41231, Y114A) (P41231 whole entry Y114A): as the sequence (P41231 whole entry C278S) above, with Y114A, S278C counted along it

P2Y purinoceptor 2 [11] = molecular target: T1, P2Y purinoceptor 2; assay: Agonist activity at N-terminal HA epitope-tagged wild type 4 human P2Y2 receptor expressed in human 1321N1 cells assessed as increase in intracellular calcium level relative to carbachol; format: functional, cell-based; in short: as §2
[12] = system: P2Y purinoceptor 2 (Homo sapiens), P41231 [Y114A]; assay: Agonist activity at N-terminal HA epitope-tagged human P2Y2 receptor Y114A mutant expressed in human 1321N1 cells assessed as increase in intracellular calcium level relative to carbachol; format: functional, cell-based; in short: as §2
Chain of P2Y purinoceptor 2 (Homo sapiens), P41231 [Y114A] (P41231 whole entry Y114A): as the sequence (P41231 whole entry C278S) above, with Y114A, S278C counted along it

P2Y purinoceptor 2 [13] = molecular target: P2Y purinoceptor 2 (Homo sapiens, UniProt P41231, R177A/R180A); assay: Agonist activity at N-terminal HA epitope-tagged human P2Y2 receptor R177A_R180A double mutant expressed in human 1321N1 cells assessed as increase in intracellular calcium level; format: functional, cell-based; in short: as §1
Chain of P2Y purinoceptor 2 (Homo sapiens, UniProt P41231, R177A/R180A) (P41231 whole entry R177A/R180A): as the sequence (P41231 whole entry C278S) above, with R177A, R180A, S278C counted along it

[14] = system: P2Y purinoceptor 2 (Homo sapiens), P41231 [R177A,R180A]; assay: Agonist activity at N-terminal HA epitope-tagged human P2Y2 receptor R177A_R180A double mutant expressed in human 1321N1 cells assessed as increase in intracellular calcium level relative to carbachol; format: functional, cell-based; in short: as §2
Chain of P2Y purinoceptor 2 (Homo sapiens), P41231 [R177A,R180A] (P41231 whole entry R177A/R180A): as the sequence (P41231 whole entry C278S) above, with R177A, R180A, S278C counted along it

P2Y purinoceptor 2 [15] = molecular target: P2Y purinoceptor 2 (Homo sapiens, UniProt P41231, R177A); assay: Agonist activity at N-terminal HA epitope-tagged human P2Y2 receptor R177A mutant expressed in human 1321N1 cells assessed as increase in intracellular calcium level; format: functional, cell-based; in short: as §1
Chain of P2Y purinoceptor 2 (Homo sapiens, UniProt P41231, R177A) (P41231 whole entry R177A): as the sequence (P41231 whole entry C278S) above, with R177A, S278C counted along it

[16] = system: P2Y purinoceptor 2 (Homo sapiens), P41231 [R177A]; assay: Agonist activity at N-terminal HA epitope-tagged human P2Y2 receptor R177A mutant expressed in human 1321N1 cells assessed as increase in intracellular calcium level relative to carbachol; format: functional, cell-based; in short: as §2
Chain of P2Y purinoceptor 2 (Homo sapiens), P41231 [R177A] (P41231 whole entry R177A): as the sequence (P41231 whole entry C278S) above, with R177A, S278C counted along it

P2Y purinoceptor 2 [17] = molecular target: P2Y purinoceptor 2 (Homo sapiens, UniProt P41231, R180A); assay: Agonist activity at N-terminal HA epitope-tagged human P2Y2 receptor R180A mutant expressed in human 1321N1 cells assessed as increase in intracellular calcium level; format: functional, cell-based; in short: as §1
Chain of P2Y purinoceptor 2 (Homo sapiens, UniProt P41231, R180A) (P41231 whole entry R180A): as the sequence (P41231 whole entry C278S) above, with R180A, S278C counted along it

[18] = system: P2Y purinoceptor 2 (Homo sapiens), P41231 [R180A]; assay: Agonist activity at N-terminal HA epitope-tagged human P2Y2 receptor R180A mutant expressed in human 1321N1 cells assessed as increase in intracellular calcium level relative to carbachol; format: functional, cell-based; in short: as §2
Chain of P2Y purinoceptor 2 (Homo sapiens), P41231 [R180A] (P41231 whole entry R180A): as the sequence (P41231 whole entry C278S) above, with R180A, S278C counted along it

P2Y purinoceptor 2 [19] = molecular target: P2Y purinoceptor 2 (Homo sapiens, UniProt P41231, R272A); assay: Agonist activity at N-terminal HA epitope-tagged human P2Y2 receptor R272A mutant expressed in human 1321N1 cells assessed as increase in intracellular calcium level; format: functional, cell-based; in short: as §1
Chain of P2Y purinoceptor 2 (Homo sapiens, UniProt P41231, R272A) (P41231 whole entry R272A): as the sequence (P41231 whole entry C278S) above, with R272A, S278C counted along it

[20] = system: P2Y purinoceptor 2 (Homo sapiens), P41231 [R272A]; assay: Agonist activity at N-terminal HA epitope-tagged human P2Y2 receptor R272A mutant expressed in human 1321N1 cells assessed as increase in intracellular calcium level relative to carbachol; format: functional, cell-based; in short: as §2
Chain of P2Y purinoceptor 2 (Homo sapiens), P41231 [R272A] (P41231 whole entry R272A): as the sequence (P41231 whole entry C278S) above, with R272A, S278C counted along it

P2Y purinoceptor 2 [21] = molecular target: P2Y purinoceptor 2 (Homo sapiens, UniProt P41231, Y118A); assay: Agonist activity at N-terminal HA epitope-tagged human P2Y2 receptor Y118A mutant expressed in human 1321N1 cells assessed as increase in intracellular calcium level; format: functional, cell-based; in short: as §1
Chain of P2Y purinoceptor 2 (Homo sapiens, UniProt P41231, Y118A) (P41231 whole entry Y118A): as the sequence (P41231 whole entry C278S) above, with Y118A, S278C counted along it

P2Y purinoceptor 2 [22] = molecular target: P2Y purinoceptor 2 (Homo sapiens, UniProt P41231, R194H); assay: Agonist activity at N-terminal HA epitope-tagged human P2Y2 receptor R194H mutant expressed in human 1321N1 cells assessed as increase in intracellular calcium level; format: functional, cell-based; in short: as §1
Chain of P2Y purinoceptor 2 (Homo sapiens, UniProt P41231, R194H) (P41231 whole entry R194H): as the sequence (P41231 whole entry C278S) above, with R194H, S278C counted along it

[23] = system: P2Y purinoceptor 2 (Homo sapiens), P41231 [R194H]; assay: Agonist activity at N-terminal HA epitope-tagged human P2Y2 receptor R194H mutant expressed in human 1321N1 cells assessed as increase in intracellular calcium level relative to carbachol; format: functional, cell-based; in short: as §2
Chain of P2Y purinoceptor 2 (Homo sapiens), P41231 [R194H] (P41231 whole entry R194H): as the sequence (P41231 whole entry C278S) above, with R194H, S278C counted along it

P2Y purinoceptor 2 [24] = molecular target: P2Y purinoceptor 2 (Homo sapiens, UniProt P41231, Y198A); assay: Agonist activity at N-terminal HA epitope-tagged human P2Y2 receptor Y198A mutant expressed in human 1321N1 cells assessed as increase in intracellular calcium level; format: functional, cell-based; in short: as §1
Chain of P2Y purinoceptor 2 (Homo sapiens, UniProt P41231, Y198A) (P41231 whole entry Y198A): as the sequence (P41231 whole entry C278S) above, with Y198A, S278C counted along it

[25] = system: P2Y purinoceptor 2 (Homo sapiens), P41231 [Y198A]; assay: Agonist activity at N-terminal HA epitope-tagged human P2Y2 receptor Y198A mutant expressed in human 1321N1 cells assessed as increase in intracellular calcium level relative to carbachol; format: functional, cell-based; in short: as §2
Chain of P2Y purinoceptor 2 (Homo sapiens), P41231 [Y198A] (P41231 whole entry Y198A): as the sequence (P41231 whole entry C278S) above, with Y198A, S278C counted along it

[26] = system: P2Y purinoceptor 2 (Homo sapiens), P41231 [C278S]; assay: Agonist activity at N-terminal HA epitope-tagged human P2Y2 receptor C278S mutant expressed in human 1321N1 cells assessed as increase in intracellular calcium level relative to carbachol; format: functional, cell-based; in short: as §2
Chain of P2Y purinoceptor 2 (Homo sapiens), P41231 [C278S] (P41231 whole entry C278S): as the sequence (P41231 whole entry C278S) above

[27] = system: P2Y purinoceptor 2 (Homo sapiens), P41231 [UNDEFINED MUTATION]; assay: Ratio of EC50 for N-terminal HA epitope-tagged human P2Y2 receptor R177A_R180A double mutant to EC50 for wild type 4 human P2Y2 receptor
[28] = system: P2Y purinoceptor 2 (Homo sapiens), P41231 [UNDEFINED MUTATION]; assay: Ratio of EC50 for N-terminal HA epitope-tagged human P2Y2 receptor Y114A mutant to EC50 for wild type 3 human P2Y2 receptor
In short: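 HA-tagged receptors (wild type or mutant) were stably expressed in 1321N1 astrocytoma cells via retrovirus. Cells were loaded with Oregon Green BAPTA-1/AM in Krebs-HEPES pH 7.4, then kept 20 min at 28 °C before agonist injection. Fluorescence was read at 520 nm (excitation 485 nm). […] Each mutant was compared with the wild-type line of similar expression.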

[29] = system: P2Y purinoceptor 2 (Homo sapiens), P41231 [Y118A]; assay: Agonist activity at N-terminal HA epitope-tagged human P2Y2 receptor Y118A mutant expressed in human 1321N1 cells assessed as increase in intracellular calcium level relative to carbachol; format: functional, cell-based; in short: as §2
Chain of P2Y purinoceptor 2 (Homo sapiens), P41231 [Y118A] (P41231 whole entry Y118A): as the sequence (P41231 whole entry C278S) above, with Y118A, S278C counted along it

Chain of P2Y purinoceptor 2 (Homo sapiens), P41231 [UNDEFINED MUTATION] (P41231 whole entry, looked up, stated change not applied): as the sequence (P41231 whole entry C278S) above, with S278C counted along it

For `Nc1ncnc2c1ncn2[C@@H]1O[C@H](COP(=O)(O)OP(=O)(O)OP(=O)(O)O)[C@@H](O)[C@H]1O` [ADENOSINE TRIPHOSPHATE], the Ratio EC50 [1] was 10, the EC50 (P2Y purinoceptor 2 [2]) was 1000 nM and the Ratio EC50 [3] was 3. For the same compound, the Efficacy [4] was 5%, the EC50 (P2Y purinoceptor 2 [5]) was > 300000 nM and the Efficacy (P2Y purinoceptor 2 [6]) was 92%. The Activity (P2Y purinoceptor 2 [7]) was “Dose-dependent effect”, the EC50 (P2Y purinoceptor 2 [8]) was 95.8 nM and the EC50 (P2Y purinoceptor 2 [9]) was 63.1 nM. The EC50 (P2Y purinoceptor 2 [10]) was 30.1 nM, the Efficacy (P2Y purinoceptor 2 [11]) was 110% and the Efficacy [12] was 87%. The EC50 (P2Y purinoceptor 2 [13]) was 239 nM, the Efficacy [14] was 104% and the EC50 (P2Y purinoceptor 2 [15]) was 183 nM. For the same compound, the Efficacy [16] was 117%, the EC50 (P2Y purinoceptor 2 [17]) was 237 nM and the Efficacy [18] was 115%. It also gave an EC50 (P2Y purinoceptor 2 [19]) of 11700 nM, an Efficacy [20] of 87% and an EC50 (P2Y purinoceptor 2 [21]) of 299 nM. For the same compound, the EC50 (P2Y purinoceptor 2 [22]) was 111 nM, the Efficacy [23] was 130% and the EC50 (P2Y purinoceptor 2 [24]) was 120 nM. For the same compound, the Efficacy [25] was 126%, the Efficacy [26] was 97% and the Ratio EC50 [27] was 4. The Ratio EC50 [28] was 2 and the Efficacy [29] was 41%.
